Assay results from ChEMBL document CHEMBL1143890, “Discovery of long-acting N-(cyanomethyl)-N-alkyl-L-prolinamide inhibitors of dipeptidyl peptidase IV” (Bioorg Med Chem, 2008).
Activity calls are given as the source filed them. The calls are words filed in the database; no cut-off is given here.

Tests used:
Rattus norvegicus [1] = species on record: Rattus norvegicus; assay: animal or person; conditions: Sprague-Dawley, Plasma, po, 6 h, read-out: Inhibition
Dipeptidyl peptidase 8 = Dipeptidyl peptidase 8 (Homo sapiens, UniProt Q6V1X1); assay: Inhibition of human DPP8
Sequence of Dipeptidyl peptidase 8 (Q6V1X1 whole entry): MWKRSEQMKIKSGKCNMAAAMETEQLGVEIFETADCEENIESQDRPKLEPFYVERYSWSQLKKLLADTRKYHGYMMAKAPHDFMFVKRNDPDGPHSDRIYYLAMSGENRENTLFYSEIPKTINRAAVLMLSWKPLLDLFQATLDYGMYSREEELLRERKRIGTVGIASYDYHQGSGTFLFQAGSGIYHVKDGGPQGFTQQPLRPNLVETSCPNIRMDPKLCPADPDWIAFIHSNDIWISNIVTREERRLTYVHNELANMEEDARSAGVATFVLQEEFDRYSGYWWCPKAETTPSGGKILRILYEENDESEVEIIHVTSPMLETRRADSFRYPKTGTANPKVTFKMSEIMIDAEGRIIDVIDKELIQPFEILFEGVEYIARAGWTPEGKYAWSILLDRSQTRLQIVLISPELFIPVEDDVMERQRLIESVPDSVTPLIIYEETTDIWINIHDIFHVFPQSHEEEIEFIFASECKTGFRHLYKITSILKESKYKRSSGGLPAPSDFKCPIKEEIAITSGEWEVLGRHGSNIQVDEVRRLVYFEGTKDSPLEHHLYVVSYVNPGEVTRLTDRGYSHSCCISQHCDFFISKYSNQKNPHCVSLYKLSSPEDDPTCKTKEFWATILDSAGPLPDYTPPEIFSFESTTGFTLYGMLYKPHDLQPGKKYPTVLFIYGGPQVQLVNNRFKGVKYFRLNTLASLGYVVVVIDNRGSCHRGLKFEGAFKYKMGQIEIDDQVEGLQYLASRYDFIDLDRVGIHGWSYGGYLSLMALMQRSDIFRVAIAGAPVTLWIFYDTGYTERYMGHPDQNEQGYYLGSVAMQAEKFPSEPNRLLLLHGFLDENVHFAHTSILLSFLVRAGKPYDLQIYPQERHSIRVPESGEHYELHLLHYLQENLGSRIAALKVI

Rattus norvegicus [2] = assay: Ex vivo inhibition of DPP4 in Sprague-Dawley rat plasma at 0.3 mg/kg, po after 9 hrs; format: functional
Procedure, shortened: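 Male Sprague–Dawley rats, 6–7 weeks old, fasted at least 8 h, then given a single oral dose of 0.3 mg/kg in 0.5% methyl cellulose. Jugular vein blood was drawn before dosing and at 0.25–9 h after. Plasma was mixed with Gly-Pro-AMC (added as a 60 µM solution). The initial rate over the first 15 min was read at 37 °C (ex 355/em 460 nm). Inhibition is expressed as % of basal activity.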

Rattus norvegicus [3] = assay: Reduction of glucose level in Sprague-Dawley rat plasma at 1 mg/kg, po after 7 hrs by multiple glucose tolerance test; format: functional, organism-based; parameters: dose 1 mg/kg
Procedure, shortened: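 Male SD rats (364–473 g), fasted at least 20 h, were dosed orally at −0.5 h with 1 mg/kg or with vehicle (0.5% methyl cellulose). Oral glucose, 1 g/kg, was given at 0 and 6 h. Tail vein plasma was taken at −0.08 to 8 h, stored at −80 °C, and assayed by glucose oxidase-peroxidase. Results are mean ± SEM (n = 7), compared with vehicle by Student's t test.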

Compound	inhibition in vivo at 0.3 mg/kg (Rattus norvegicus [1]) [%]	other results
C[C@@H]1N[C@H](C(=O)N(C)CC#N)C[C@@H]1C(=O)N(C)C	55	IC50 (Dipeptidyl peptidase 8): > 100 µM
C[C@@H]1N[C@H](C(=O)N(CC#N)C2CC2)C[C@@H]1C(=O)N(C)C	29	–
CCN(CC#N)C(=O)[C@@H]1C[C@H](C(=O)N2CCCC2)[C@H](C)N1	53	–
CCN(CC#N)C(=O)[C@@H]1C[C@H](C(=O)N(C)C)[C@H](C)N1	73	inhibition in vivo at 0.3 mg/kg (Rattus norvegicus [2]): 62%; Activity (Rattus norvegicus [3]): Active; IC50 (Dipeptidyl peptidase 8): > 100 µM
CCN(CC#N)C(=O)[C@@H]1C[C@H](C(=O)N2CCCCC2)[C@H](C)N1	60	–
C[C@@H]1N[C@H](C(=O)N2CCC[C@H]2C#N)C[C@@H]1CC(=O)N(C)C	40	–
CC[C@@H]1N[C@H](C(=O)N2CCC[C@H]2C#N)C[C@@H]1C(=O)N(C)C	45	–
CCN(CC#N)C(=O)[C@@H]1C[C@H](C(=O)N2Cc3ccccc3C2)[C@H](C)N1	64	–
C#CCN(CC#N)C(=O)[C@@H]1C[C@H](C(=O)N(C)C)[C@H](C)N1	18	–
CCN(CC#N)C(=O)[C@@H]1C[C@H](C(=O)N2CCOCC2)[C@H](C)N1	65	–
C=CCN(CC#N)C(=O)[C@@H]1C[C@H](C(=O)N(C)C)[C@H](C)N1	19	–
C[C@@H]1N[C@H](C(=O)N2CCC[C@H]2C#N)C[C@@H]1C(=O)N(C)C	89	inhibition in vivo at 0.3 mg/kg (Rattus norvegicus [2]): 83%
CCN(CC#N)C(=O)[C@@H]1C[C@H](C(=O)NCc2ccccc2)[C@H](C)N1	31	–
